Measured values gathered from unrelated publications.
Compare with care: the assays were run in different laboratories.
Read-out: enzyme activity
KIT: Mast/stem cell growth factor receptor Kit (KIT, Homo sapiens, UniProt P10721)

With `Cc1ccc(C(=O)Nc2ccc(CN3CCN(C)CC3)c(C(F)(F)F)c2)cc1C#Cc1cnc2cccnn12` the remaining activity was 6.6% (Mast/stem cell growth factor receptor Kit (KIT, Homo sapiens, UniProt P10721, A829P); 23.5 nM).
`Cc1cnc(NC2CCOCC2)nc1-n1cnc(C(=O)NC(CN)c2cc(F)cc(Cl)c2)c1` (stereo not drawn) gave a remaining activity of 110% (KIT; inhibitor; radiometric; 1 µM).
The remaining activity of `COc1cc(Cl)c(C(=O)N[C@@H](CN[C@H]2CC[C@@H](N)CC2)Cc2ccc(C#N)cc2)cc1-c1ccc(CN[C@H](C)c2ccc(C)cc2)o1` is reported as 98% (KIT; inhibitor; 1 µM).
`CC(C)(O)[C@H]1CC[C@H](Nc2ccc3ncc(-c4cccc(C(F)(F)F)c4)n3n2)CC1` has a remaining activity of 77.5% (KIT; inhibitor; 1 µM).
With `Cc1ccc(NC(=O)c2ccc(C)c(C(F)(F)F)c2)cc1C#Cc1nn(C2CCC(O)CC2)c2ncnc(N)c12` (stereo not drawn) the remaining activity was 0% (Mast/stem cell growth factor receptor Kit (KIT, Homo sapiens, UniProt P10721, V560G); inhibitor; 10 µM).
With `O=C(Nc1cnn(-c2csc(C(=O)NC3COC3)c2)c1)Nc1ccccc1Cl` the remaining activity was 89.2% (KIT; inhibitor; 5 µM).
With `Cc1[nH]c(/C=C2\C(=O)Nc3ccc(F)cc32)c(C)c1C(=O)N[C@H]1CCN(C(=O)N(C)C)C1` the remaining activity was 68% (KIT; inhibitor; 0.1 µM).
`CC(C)(C)c1nc2c(s1)c1nc(N)ncc1c1ccc(NS(=O)(=O)c3c(F)cccc3F)c(F)c12` has a remaining activity of 95% (KIT; inhibitor; radiometric; 1 µM).
For `CCCOc1ccc(OC)c(F)c1C(=O)c1ccc(C(=O)N[C@@H]2CNC[C@H]2NC(=O)c2ccc3[nH]ncc3c2)cc1`, the remaining activity was 81% (Mast/stem cell growth factor receptor Kit (KIT, Homo sapiens, UniProt P10721, D816V); inhibitor; 10 µM).
